Data: ChEMBL document CHEMBL2146419, “Effects of polyphenol compounds on influenza A virus replication and definition of their mechanism of action” (Bioorg Med Chem, 2012)
Calls of active or inactive are those of the source. The rule behind the calls is not given here.

Tests used:
Influenza A virus [1] = assay: Antiviral activity against Influenza virus A/Puerto Rico/8/34 H1N1 infected in dog MDCK cells incubated at 6 hrs post-infection measured after 24 hrs by hemagglutininating unit assay relative to control; type: functional, organism-based; conditions: A/Puerto Rico/8/1934(H1N1)
Outline: (§1)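 Treatment of PR8-infected MDCK cells started at 2, 4, 6 or 8 h p.i. and compound stayed in the medium through 24 h p.i. Virus yield in the supernatant was read by HAU at 24 h p.i. as a percentage of DMSO-treated control infected cells. Means of two experiments, each in duplicate.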

MDCK [2] = assay: Restoration of GSH level in dog MDCK cells infected with Influenza virus A/Puerto Rico/8/34 H1N1 measured at 24 hrs post-infection by DTNB-based colometric assay; type: functional, cell-based; conditions: Canis lupus familiaris
Outline: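 MDCK cells, infected or mock-infected and treated, were assayed for intracellular GSH and GSSG with a glutathione assay kit at 24 h p.i. Results are in nmol per mg protein, as the mean of two experiments each in duplicate, compared against mock-infected cells.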

MDCK [3] = assay: Cytotoxicity against dog MDCK cells assessed as morphological alterations incubated for 24 hrs followed by compound wash out measured after 24 hrs by microscopic analysis; type: cell-based, Canis lupus familiaris
Outline: (§2)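 Confluent MDCK monolayers plated at 2×10^5/ml were treated after 24 h with compound at 5–40 μg/ml and incubated a further 24 h. Assessed by microscopic examination of morphology, Trypan blue exclusion for viability, and cell counts for multiplication rate.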

Influenza A virus [4] = assay: Antiviral activity against Influenza virus A/Puerto Rico/8/34 H1N1 infected in dog MDCK cells incubated overnight prior to infection followed by compound washout by hemagglutininating unit assay; type: functional, organism-based; conditions: A/Puerto Rico/8/1934(H1N1)
Outline: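 Timing variants, each read by HAU of virus yield from MDCK cells: PR8 stock preincubated 1 h with compound before infection; compound present only during the 1 h adsorption; or cells pretreated overnight with washout just before viral challenge.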

Influenza A virus [5] = assay: Antiviral activity against Influenza virus A/Puerto Rico/8/34 H1N1 infected in dog MDCK cells incubated for 1 hr post-infection followed by compound washout by hemagglutininating unit assay; type: functional, organism-based; conditions: A/Puerto Rico/8/1934(H1N1)
[6] = target: T1, Protein kinase C (PKC) (Homo sapiens) (UniProt O94806+P41743+P17252+P05129+Q05655+P05771+Q05513+Q02156+P24723+Q15139+Q04759); assay: Inhibition of PKC-mediated ERK1 phosphorylation in human NCI-H292 cells infected with Influenza virus A/Puerto Rico/8/34 H1N1 measured at 6 hrs post-infection by immunoblotting analysis; type: cell-based
Outline: (§3)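 NCI-H292 cells, mock- or PR8-infected at 1 M.O.I., were treated and lysed 6 h p.i. Lysates were run on 10% SDS–PAGE and blotted with rabbit anti-phospho-PKD, -ERK1/2, -p38MAPK or -JNK antibodies. Membranes were then stripped and reprobed for the corresponding total proteins.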

MDCK [7] = assay: Inhibition of PKC/p38MAPK-mediated nuclear-cytoplasmic viral nucleoprotein export in dog MDCK cells infected with Influenza virus A/Puerto Rico/8/34 H1N1 assessed as decrease in nucleoprotein level in cytoplasm measured at 8 hrs post-infection by Western blot analysis; type: cell-based; conditions: Canis lupus familiaris
Outline: (§4)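 Cytosolic and nuclear extracts from treated and untreated infected MDCK cells were run on SDS-PAGE and immunoblotted with anti-NP antibodies. Blots were stripped and reprobed for α-tubulin (cytosol) or lamin A/C (nucleus). Densitometry is given as the NP/tubulin or NP/lamin ratio; one representative experiment of three.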

MDCK [8] = assay: Cytotoxicity against dog MDCK cells assessed as loss of cell viability incubated for 24 hrs followed by compound wash out measured after 24 hrs by trypan blue exclusion assay; type: cell-based, Canis lupus familiaris; outline: as §2
Influenza A virus [9] = assay: Antiviral activity against Influenza virus A/Puerto Rico/8/34 H1N1 infected in dog MDCK cells incubated at 8 hrs post-infection measured after 24 hrs by hemagglutininating unit assay relative to control; type: functional, organism-based; conditions: A/Puerto Rico/8/1934(H1N1); outline: as §1
[10] = target: T1, Protein kinase C (PKC) (Homo sapiens); assay: Inhibition of PKC-mediated JNK phosphorylation in human NCI-H292 cells infected with Influenza virus A/Puerto Rico/8/34 H1N1 measured at 6 hrs post-infection by immunoblotting analysis; type: cell-based; outline: as §3
MDCK [11] = assay: Restoration of GSH level in dog MDCK cells infected with Influenza virus A/Puerto Rico/8/34 H1N1 assessed as impairment of viral protein localization on plasma membrane measured at 24 hrs post-infection by immunofluorescence assay; type: functional, cell-based; conditions: Canis lupus familiaris
[12] = target: T1, Protein kinase C (PKC) (Homo sapiens); assay: Inhibition of PKC-mediated PKD phosphorylation in human NCI-H292 cells infected with Influenza virus A/Puerto Rico/8/34 H1N1 measured at 6 hrs post-infection by immunoblotting analysis; type: cell-based; outline: as §3
MDCK [13] = assay: Cytotoxicity against dog MDCK cells assessed as modification of cell multiplication rate incubated for 24 hrs followed by compound wash out measured after 24 hrs by cell counting analysis; type: cell-based, Canis lupus familiaris; outline: as §2
Influenza A virus [14] = assay: Downregulation of HA protein expression in Influenza virus A/Puerto Rico/8/34 H1N1 infected in dog MDCK cells measured at 24 hrs post-infection; type: functional, organism-based; conditions: A/Puerto Rico/8/1934(H1N1)
Outline: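 PR8-infected MDCK cells, untreated or treated, were lysed at 24 h. Homogenates were run on 12% gels under reducing conditions, blotted to nitrocellulose and probed with goat polyclonal anti-influenza antibodies. Densitometry was expressed as the ratio of each viral protein to actin, relative to untreated infected cells.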

Influenza A virus [15] = assay: Antiviral activity against Influenza virus A/Puerto Rico/8/34 H1N1 infected in dog MDCK cells incubated at 4 hrs post-infection measured after 24 hrs by hemagglutininating unit assay relative to control; type: functional, A/Puerto Rico/8/1934(H1N1); outline: as §1
Influenza A virus [16] = assay: Antiviral activity against Influenza virus A/Puerto Rico/8/34 H1N1 infected in dog MDCK cells incubated at 2 hrs post-infection measured after 24 hrs by hemagglutininating unit assay relative to control; type: functional, A/Puerto Rico/8/1934(H1N1); outline: as §1
Influenza A virus [17] = assay: Antiviral activity against Influenza virus A/Puerto Rico/8/34 H1N1 infected in dog MDCK cells assessed as inhibition of viral replication at 20 ug/mL incubated at 1 hr post-infection measured after 24 hrs by hemagglutininating unit assay relative to control; type: functional; conditions: A/Puerto Rico/8/1934(H1N1)
Outline: (§5)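 MDCK cells infected with PR8; 1 h after adsorption they were washed, and compound (5–20 μg/ml) or DMSO was added and kept on throughout. Virus released into the supernatant was titrated by HAU assay 24 h p.i. Yield is a percentage of control infected cells given 0.02% DMSO. Means of four experiments, each in duplicate.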

MDCK [18] = assay: Restoration of GSH level in dog MDCK cells infected with Influenza virus A/Puerto Rico/8/34 H1N1 assessed as viral protein localization on peri-nuclear zone measured at 24 hrs post-infection by immunofluorescence assay; type: functional, cell-based; conditions: Canis lupus familiaris
Influenza A virus [19] = assay: Antiviral activity against Influenza virus A/Puerto Rico/8/34 H1N1 infected in dog MDCK cells incubated at 1 hr post-infection measured after 24 hrs by hemagglutininating unit assay; type: functional, organism-based; conditions: A/Puerto Rico/8/1934(H1N1); outline: as §5
MDCK [20] = assay: Inhibition of PKC/p38MAPK-mediated nuclear-cytoplasmic viral ribonucleoprotein export in dog MDCK cells infected with Influenza virus A/Puerto Rico/8/34 H1N1 measured at 8 hrs post-infection by inmmunofluorescence; type: cell-based; conditions: Canis lupus familiaris
Outline: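 MDCK cells were infected with PR8 at 1 M.O.I. for single-cycle replication. At 8 h p.i. cells were fixed, permeabilized and stained with DAPI, then with anti-NP primary and FITC-conjugated secondary antibody. NP localization was assessed by fluorescence microscopy.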

MDCK [21] = assay: Inhibition of PKC/p38MAPK-mediated nuclear-cytoplasmic viral nucleoprotein export in dog MDCK cells infected with Influenza virus A/Puerto Rico/8/34 H1N1 assessed as increase in nucleoprotein level in nucleus measured at 8 hrs post-infection by Western blot analysis; type: cell-based; conditions: Canis lupus familiaris; outline: as §4

How did the Activity (Influenza A virus [1]) turn out when `O=C1/C(=C/c2ccc(O)c(O)c2)COC/C1=C\c1ccc(O)c(O)c1` was run?
Its Activity is “Active”.

What about the Activity (MDCK [2]) of the same compound?
Its Activity is “Active”.

What about the Activity (MDCK [3]) of the same compound?
The Activity was “Non-toxic”.

And the Activity (Influenza A virus [4])?
The Activity was “inactive”.

And the Activity (Influenza A virus [5])?
The Activity was “inactive”.

What about the inhibition [6] of the same compound?
The inhibition was “inactive”.

What about the inhibition (MDCK [7]) of the same compound?
The inhibition was “Active”.

What about the Activity (MDCK [8]) of the same compound?
The Activity was “Non-toxic”.

And the Activity (Influenza A virus [9])?
Its Activity is “inactive”.

What about the inhibition [10] of the same compound?
The inhibition was “Active”.

And the Activity (MDCK [11])?
Its Activity is “Active”.

And the inhibition [12]?
Its inhibition is “Active”.

And the Activity (MDCK [13])?
The Activity was “Non-toxic”.

And the Activity (Influenza A virus [14])?
Its Activity is “Active”.

And the Activity (Influenza A virus [15])?
The Activity was 79%.

What about the Activity (Influenza A virus [16]) of the same compound?
The Activity was 79%.

And the inhibition at 20 µg/mL (Influenza A virus [17])?
Its inhibition at 20 µg/mL is 75%.

And the Activity (MDCK [18])?
Its Activity is “Active”.

What about the Activity (Influenza A virus [19]) of the same compound?
Its Activity is “Dose-dependent effect”.

And the inhibition (MDCK [20])?
Its inhibition is “Active”.

And the inhibition (MDCK [21])?
Its inhibition is “Active”.

What does the source list for `O=C(/C=C/c1ccc(O)cc1)c1ccc(O)cc1O` [ISOLIQUIRITIGENIN]?
Activity (Influenza A virus [1]): Active; Activity (MDCK [2]): Active; Activity (MDCK [3]): Non-toxic; Activity (Influenza A virus [4]): inactive; Activity (Influenza A virus [5]): inactive; inhibition [6]: inactive; inhibition (MDCK [7]): Active; Activity (MDCK [8]): Non-toxic; Activity (Influenza A virus [9]): inactive; inhibition [10]: Active; Activity (MDCK [11]): Active; inhibition [12]: Active; Activity (MDCK [13]): Non-toxic; Activity (Influenza A virus [14]): Active; Activity (Influenza A virus [15]): 79%; Activity (Influenza A virus [16]): 79%; inhibition (Influenza A virus [17]): Active; Activity (MDCK [18]): Active; Activity (Influenza A virus [19]): Dose-dependent effect; inhibition (MDCK [20]): Active; inhibition (MDCK [21]): Active
